FLuc stim CS – affects firefly luciferase, flagging false hits in luciferase stimulation screens | 200,000 tested, under 10 active | ATPlite luciferase biochemical, luminescence, 10 min; 0 = ATP-free wells, 1 = DMSO control | activation factor at 10 µM | AID 1027 | P08659;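 active = luciferase activation factor, scaled between plate controls, of at least 2 with compound at 10 µM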
Target sequence (P08659 whole entry, looked up): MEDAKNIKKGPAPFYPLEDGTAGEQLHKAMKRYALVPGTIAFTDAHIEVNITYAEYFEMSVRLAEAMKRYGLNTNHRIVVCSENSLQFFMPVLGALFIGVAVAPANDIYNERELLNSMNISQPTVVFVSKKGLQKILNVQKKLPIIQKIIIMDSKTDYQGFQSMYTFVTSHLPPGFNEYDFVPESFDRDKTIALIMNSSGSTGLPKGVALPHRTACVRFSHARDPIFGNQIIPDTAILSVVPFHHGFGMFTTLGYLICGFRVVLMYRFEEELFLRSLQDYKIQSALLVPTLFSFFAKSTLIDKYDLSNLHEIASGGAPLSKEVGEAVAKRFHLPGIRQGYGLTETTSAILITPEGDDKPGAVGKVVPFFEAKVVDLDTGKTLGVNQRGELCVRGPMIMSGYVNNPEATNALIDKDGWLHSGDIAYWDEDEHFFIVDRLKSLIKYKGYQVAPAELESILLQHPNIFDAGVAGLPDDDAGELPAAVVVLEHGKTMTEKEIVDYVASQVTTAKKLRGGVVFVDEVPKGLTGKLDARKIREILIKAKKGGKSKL
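Assay system: Luciferase/luciferin detection reagent, cell-free biochemical luciferase assay / Read-out: luciferase activation / Benchmarks: No-ATP low control, compound-free enzyme-plus-ATP high control / Medium: PBS buffer for ATP / Detection: luminescence measurement of luciferase light output / Schedule: 10 min at ambient temperature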
TRAIL sens C8 – sensitizes caspase-8 expressing cells to TRAIL; inhibition (viability loss, TRAIL sensitization), % at 10 µM; AID 624354; 360,000 tested, 1% active; NB7+C8 cells + TRAIL, ATPlite viability luminescence;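 active = compounds causing at least 50% loss of cell viability in the single-dose screen, relative to plate controls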
FLuc inh counter – inhibits firefly luciferase, flagging false hits in luciferase inhibition screens. P08659. ATPLite firefly luciferase biochemical luminescence, 10 min. inhibition, % at 10 µM. 200,000 tested, 1.5% active. AID 1006;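 active = inhibition above about 50% when tested at 10 µM, limit read from the data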
PPC-1+TRAIL kill – kills PPC-1 cancer cells in the presence of TRAIL; PPC-1 cells + TRAIL, ATPLite viability luminescence; cell killing (% activity), % at 4 µM or 5 µM; 220,000 tested, 0.41% active;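 active = cell killing above 50% in the first pass at 4 µM, then a duplicate retest at 5 µM averaging 50% or more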;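 note: plate controls were cells with TRAIL plus DMSO for no effect and medium-only wells lacking cells for full effect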
* marks the source's active call; other numbers are inactive results; · = no result given. An excerpt weighted towards active compounds, which were near 1.6% of everything screened.

SMILES | FLuc stim CS | TRAIL sens C8 | FLuc inh counter | PPC-1+TRAIL kill
Cn1c(NC(=O)c2cc(-c3ccc4c(c3)OCO4)nc3ccccc23)cc(=O)n(C)c1=O | 0.3 | 38 | 72* | 41
CC(C)(C)OC(=O)[C@H](Cc1ccccc1)NC(=O)c1nc[nH]c1C(=O)N[C@@H](Cc1ccccc1)C(=O)OC(C)(C)C | · | 12 | · | 11
CCc1nc(N)nc(N)c1-c1ccc(NCCN)c([N+](=O)[O-])c1 | · | 79* | · | ·
Cc1ccc(OCCn2c(NC(=O)c3ccco3)nc3ccccc32)cc1 | 1 | 25 | 4 | 2
N#Cc1c(N)n(CCNC(=O)c2ccc(Cl)cc2)c2nc3ccccc3nc12 | 1 | -5 | -2 | 2
CC(C)(C)OC(=O)NCc1ccc(CNC(=O)c2[nH]cnc2C(=O)Nc2ccccc2F)cc1 | · | 56* | · | ·
CCc1ccc(CNC(=O)Cc2ccc(NC(=O)C3=C(C)OCCS3)cc2)cc1 | · | 53* | · | ·
Cc1cccc(C(=O)N/N=C/c2ccc[nH]2)c1 | 0.7 | -24 | 26 | 7
c1ccc(CSc2ccc(-c3ccco3)nn2)cc1 | 0.2 | 59* | 83* | 26
O=C(c1ccc(F)cc1)c1cnc(Nc2ccccc2)s1 | 0.4 | 61* | 62* | 40
C/C(=N/NC(=O)c1ccc2c(c1)OCO2)c1cccc(NC(=O)C(C)(C)C)c1 | 0.5 | 34 | 53* | 21
COCCCNC(=O)c1cc(-c2cccnc2)nc2ccccc12 | · | -15 | · | ·
CCOC(=O)/C=C(\C)Sc1cc(O)c2ccccc2c1O | · | 72* | · | 35
Cc1ccc2c(c1)C(=NC1CCCCC1)c1cc3ccccc3nc1-2 | 0.9 | 64* | 7 | 14
O=C(COC(=O)/C=C/c1ccc([N+](=O)[O-])cc1)NNC(=O)c1ccccc1 | · | -8 | · | ·
O=C(OCn1ncc(Cl)c(Cl)c1=O)c1ccc(C(F)(F)F)cc1 | 1 | 78* | -5 | 11
O=C(Nc1ccc(-c2nc3ccccc3o2)cc1)C1CCCO1 (centres undefined) | 0.2 | 59* | 78* | -33
C/C(Cn1cnc([N+](=O)[O-])n1)=N/NC(=O)COc1c(Cl)cc(Cl)cc1Cl | 1.1 | -3 | -6 | 16
CN(C(=O)CSc1cc(Cl)ccc1Cl)C1CCS(=O)(=O)C1 (centres undefined) | · | -4 | · | ·
COc1ccc(Oc2c(Cl)cnn(-c3ccc(F)cc3)c2=O)cc1 | 1 | 87* | 0 | 7
COc1ccc(-c2csc(NCc3ccco3)n2)cc1 | 0.3 | 17 | 72* | 23
CC(C)C(=O)Nc1ccc(-c2nc3ccccc3c(=O)o2)cc1 | 0.1 | 48 | 90* | 31
COc1ccc(-c2cc3ccc(F)cc3cn2)cc1 | · | 57* | · | ·
Cc1cc2nc(-c3cccnc3SCC(=O)NCc3ccco3)[nH]c2cc1C | · | 61* | · | ·
CCOc1ccc2nc(NC(=O)CN3CCOCC3)sc2c1 | 0.4 | -4 | 61* | -6
SMILES | FLuc stim CS | TRAIL sens C8 | FLuc inh counter | PPC-1+TRAIL kill
CCc1ccc(N=C2N=C(N)c3ccccc32)cc1 | 0.1 | 38 | 92* | 26
COC(=O)[C@H](Cc1c[nH]c2ccccc12)NC(=O)NCc1ccc(OC)cc1 | · | -20 | · | ·
CN(C)S(=O)(=O)c1cccc(-c2nnc3n2CCCCC3)c1 | · | 0 | · | 8
COc1cccc(C(=O)Oc2c(CN3CCOCC3)cc(Cl)c3cccnc23)c1 | 1.1 | 46* | -6 | 15
CC(/C=N/NC(=O)c1cc(-c2ccc(C)o2)[nH]n1)=C\c1ccccc1 | 1 | 7 | 2 | 3
Cc1c(Cl)cccc1NC(=S)N1CCC(N(C)CC2CCCO2)CC1 (centres undefined) | 1.1 | 3 | -8 | 15
O=[N+]([O-])/C=C/c1c(OCc2ccccc2)ccc2ccccc12 | 1 | 60* | -4 | -17
O=C(NNC(=O)c1cc(OCC(F)(F)F)ccc1OCC(F)(F)F)c1ccc(Cl)c(Cl)c1 | 1.1 | 66* | -10 | 5
Cc1ccc(/C=N/NC(=O)c2cc(C)oc2C)cc1 | · | 50* | · | 44
Cc1c(C(=O)/C=C/c2cccs2)oc2ccc(F)cc12 | 0.2 | 12 | 84* | 18
CCC[C@H]1CN(c2ccc(Br)cc2)C(=O)[C@@H]1CC(=O)Nc1ccc(OC)cc1 | · | 27 | · | ·
Cc1nc(-c2ccc(NC(=O)/C=C\C(=O)O)cc2)cs1 | 0.5 | 17 | 46 | 7
CC(C)(C)c1ccc(C(=O)Nc2cccc3c(=O)[nH][nH]c(=O)c23)cc1 | 0.3 | 47 | 70* | 31
O=C(Nc1cccc(Oc2ccccc2)c1)C1Cc2c(-c3ccco3)ccnc2O1 (centres undefined) | · | -4 | · | ·
O=C(NC(=S)Nc1ccc(Br)cn1)c1cncc(Br)c1 | 0.6 | 16 | 42 | 1
Cc1ccc(/C=C2\SC(N3CCN(C(c4ccccc4)c4ccccc4)CC3)=NC2=O)o1 | 0.9 | -7 | 6 | 38
Cc1cc(/C=N/NC(=O)c2ccncc2)c(C)n1-c1ccccc1 | 0.3 | 14 | 70* | 20
Cc1ccc(C(=O)Nc2sc3c(c2C(=O)O)CCCC3)o1 | · | 31 | · | ·
CCc1nc(N)nc(N)c1-c1ccc(N(C)Cc2ccccc2)c([N+](=O)[O-])c1 | · | 70* | · | ·
Cc1ccc(C(=O)Nc2ncc(C)s2)s1 | · | 78* | · | ·
COc1cc(/C=N/NC(=O)c2cc(-c3cccn3C)n[nH]2)cc(OC)c1OC | 1 | 21 | -1 | -13
O=C(Nc1ccc(N2CCOCC2)cc1)c1cnccn1 | · | 78* | · | ·
O=C(NC1CCCCC1)C(c1cccnc1)N(C(=O)CCl)c1ccc(F)cc1 (centres undefined) | 1.1 | 94* | -8 | 1
CCCCCCn1cc(CN2CC(N(C)C)CS2(=O)=O)nn1 (centres undefined) | · | -3 | · | ·
COc1ccc(CCN2C(=O)CC(NNc3ccc([N+](=O)[O-])cc3)C2=O)cc1OC (centres undefined) | 1 | 1 | -2 | 8
SMILES | FLuc stim CS | TRAIL sens C8 | FLuc inh counter | PPC-1+TRAIL kill
COc1ccc(Nc2nc(N)nc(CCl)n2)cc1 | · | 92* | · | 30
Cc1cccnc1Nc1nc(-c2ccccn2)cs1 | 0.6 | 49* | 44 | 0
CC1CCCC(C)N1c1ccc(S(=O)(=O)N2CCOCC2)cc1Cl (centres undefined) | · | -11 | · | ·
N/C(=N\OC(=O)COc1ccc(Br)cc1Cl)c1ccncc1 | 0.9 | 11 | 14 | 24
O=c1c(O)c(-c2cccs2)oc2ccccc12 | 1.1 | -1 | -5 | 12
CCOC(=O)c1ccc(NC(=O)Cn2ncc(Cl)c(Cl)c2=O)cc1 | 1.1 | 6 | -7 | 9
COc1ccc(C=NNc2nc3ccccc3s2)cc1 | · | 47 | · | ·
CC1(C(=O)NS(=O)(=O)c2ccc3c(c2)CCO3)CCN1C(=O)CCC1CCCC1 (centres undefined) | · | -22 | · | ·
COc1ccc2oc(C(=O)Nc3ccc(C)cn3)c(C)c2c1 | · | 33 | · | ·
CC(=O)Oc1cccc(-c2nc3ccccc3c(=O)o2)c1 | 0.9 | -5 | 12 | 14
COc1ccc(-c2nc3ccccc3n2Cc2ccccc2)cc1 | 1 | 5 | 5 | 8
O=C(Nc1ccccc1N1CCOCC1)c1cnccn1 | 1.1 | -2 | -6 | 8
COc1ccccc1-c1csc(NC(=O)c2ccc(N3C(=O)CCC3=O)cc2)n1 | 1 | 16 | 2 | 6
Cc1c(C)c2ccc(OCC(=O)Nc3nccs3)cc2oc1=O | · | 55* | · | ·
